ChEMBL document CHEMBL1128532, “Antidiabetic agents: a new class of reversible carnitine palmitoyltransferase I inhibitors” (J Med Chem, 1995)
“And” between values parts separate entries of the source, which are not always exact repeats. Equal values may be shown once.

Assays:
Rattus norvegicus [1] = organism: Rattus norvegicus; experiment: Inhibition of production of ketones in rat liver homogenates; format: functional
Procedure, shortened: (§1)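 Fatty acid oxidation was read as the fall in ketone production, tested in rat liver homogenates and in hepatocytes isolated from 18 h fasted rats. IC50 ± SE was taken from concentration-response data. Where no reasonable dose response was seen, the highest dose tested is given instead.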

Rattus norvegicus [2] = organism: Rattus norvegicus; experiment: Inhibition of production of ketones in rat liver hepatocytes from 18 hr fasted rats; format: functional; conditions: Hepatocyte; procedure, shortened: as §1
[3] = target: T1, Carnitine O-palmitoyltransferase 1, liver isoform (Rattus norvegicus, UniProt P32198); experiment: In vitro inhibition of carnitine palmitoyltransferase I with respect to palmitoyl CoA in rat
T1 sequence (P32198 whole entry): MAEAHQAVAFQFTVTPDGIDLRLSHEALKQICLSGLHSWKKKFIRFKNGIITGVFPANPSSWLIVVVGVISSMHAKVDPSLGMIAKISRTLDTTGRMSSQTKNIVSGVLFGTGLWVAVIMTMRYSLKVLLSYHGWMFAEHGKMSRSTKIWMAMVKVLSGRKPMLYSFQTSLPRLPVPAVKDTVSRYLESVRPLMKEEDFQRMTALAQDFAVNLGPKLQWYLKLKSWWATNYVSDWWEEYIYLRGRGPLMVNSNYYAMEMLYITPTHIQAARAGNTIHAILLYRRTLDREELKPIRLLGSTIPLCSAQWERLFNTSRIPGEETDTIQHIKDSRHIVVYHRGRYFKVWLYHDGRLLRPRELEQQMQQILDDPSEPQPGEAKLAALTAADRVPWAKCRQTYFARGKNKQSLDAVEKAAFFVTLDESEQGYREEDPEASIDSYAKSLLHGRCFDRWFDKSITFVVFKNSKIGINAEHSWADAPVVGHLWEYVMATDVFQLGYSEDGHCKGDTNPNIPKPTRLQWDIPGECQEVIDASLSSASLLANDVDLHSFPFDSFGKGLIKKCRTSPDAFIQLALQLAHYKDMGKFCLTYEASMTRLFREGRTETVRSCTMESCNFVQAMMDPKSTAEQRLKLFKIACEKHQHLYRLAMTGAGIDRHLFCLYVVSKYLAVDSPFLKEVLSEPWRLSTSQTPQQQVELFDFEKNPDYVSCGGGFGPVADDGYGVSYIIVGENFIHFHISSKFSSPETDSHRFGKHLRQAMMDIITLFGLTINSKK

Rattus norvegicus [4] = experiment: Blood glucose level in NIDDM rats after 11 days of treatment at a dose 21.9 […] Blood samples taken 6 hr post-dose in a 6 hr fasted state; format: functional
Procedure, shortened: (§2)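 NIDDM model: fat-fed, low-dose streptozotocin-treated rats. Oral gavage once daily for 11 days at 0 to 87.5 mg/kg/d. Blood sampled 6 h post-dose, with rats in a 6 h fasted state. Blood glucose reported in mg/dL as mean ± error. Significance tested against vehicle control (p<0.05, p<0.01).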

Rattus norvegicus [5] = experiment: Blood glucose level in NIDDM rats after 11 days of treatment at a dose 32.9 mg/kg/d Blood samples taken 6 hr post-dose in a 6 hr fasted state; format: functional; procedure, shortened: as §2
Rattus norvegicus [6] = organism: Rattus norvegicus; experiment: Blood glucose level in NIDDM rats after 11 days of treatment Blood samples taken 6 hr post-dose in a 6 hr fasted state.; format: functional; procedure, shortened: as §2
Rattus norvegicus [7] = experiment: Blood glucose level in NIDDM rats after 11 days of treatment at a dose 0 mg/kg/d Blood samples taken 6 hr post-dose in a 6 hr fasted state; format: functional; procedure, shortened: as §2
Rattus norvegicus [8] = experiment: Blood glucose level in NIDDM rats after 11 days of treatment at a dose 21.9 mg/kg/d Blood samples taken 6 hr post-dose in a 6 hr fasted state; format: functional; procedure, shortened: as §2

Compound: CCCCCCCCCCCCCCCP(=O)([O-])O[C@H](CC(=O)O)C[N+](C)(C)C
- IC50 (Rattus norvegicus [1]): 36 µM
- IC50 (Rattus norvegicus [2]): 3 µM

Compound: CCCCCCCCCCCCCCP(=O)([O-])CC(CC(=O)O)C[N+](C)(C)C (configuration not stated)
- IC50 (Rattus norvegicus [1]): > 300 µM
- IC50 (Rattus norvegicus [2]): > 300 µM

Compound: CCCCCCCCCCCCCCCC(=O)NC(CC(=O)[O-])C[N+](C)(C)C (configuration not stated)
- IC50 (Rattus norvegicus [1]): 1.3 µM
- IC50 (Rattus norvegicus [2]): 1.2 µM

Compound: CCCCCCCCCCCCCCCP(=O)([O-])NC(CC(=O)O)C[N+](C)(C)C (configuration not stated)
- IC50 (Rattus norvegicus [1]): > 100 µM
- IC50 (Rattus norvegicus [2]): > 300 µM

Compound: CCCCCCCCCCCCCCOP(=O)([O-])O[C@H](CC(=O)O)C[N+](C)(C)C
- Ki [3]: 3.6 µM
- Glucose level (Rattus norvegicus [4]): 164 mg/dL
- Glucose level (Rattus norvegicus [5]): 179 mg/dL and 93 mg/dL
- Glucose level (Rattus norvegicus [6]): 197 mg/dL
- Glucose level (Rattus norvegicus [7]): 197 mg/dL
- Glucose level (Rattus norvegicus [8]): 164 mg/dL
- IC50 (Rattus norvegicus [1]): 28 µM
- IC50 (Rattus norvegicus [2]): 3.4 µM

Compound: CCCCCCCCCCCCCCOP(=O)([O-])O[C@@H](CC(=O)O)C[N+](C)(C)C
- IC50 (Rattus norvegicus [1]): > 300 µM
- IC50 (Rattus norvegicus [2]): 220 µM

Compound: CCCCCCCCCCCCCCOP(=O)([O-])N[C@H](CC(=O)O)C[N+](C)(C)C
- IC50 (Rattus norvegicus [1]): 24 µM
- IC50 (Rattus norvegicus [2]): 46 µM

Compound: CCCCCCCCCCCCCCCP(=O)([O-])O[C@@H](CC(=O)O)C[N+](C)(C)C
- IC50 (Rattus norvegicus [1]): > 100 µM
- IC50 (Rattus norvegicus [2]): > 300 µM
